These results are taken from ChEMBL document CHEMBL2434913 (Bioorg Med Chem Lett, 2013).

For one test, the target named is T1, Prostaglandin G/H synthase 2 (Mus musculus) (UniProt Q05769).
T1 sequence (whole entry): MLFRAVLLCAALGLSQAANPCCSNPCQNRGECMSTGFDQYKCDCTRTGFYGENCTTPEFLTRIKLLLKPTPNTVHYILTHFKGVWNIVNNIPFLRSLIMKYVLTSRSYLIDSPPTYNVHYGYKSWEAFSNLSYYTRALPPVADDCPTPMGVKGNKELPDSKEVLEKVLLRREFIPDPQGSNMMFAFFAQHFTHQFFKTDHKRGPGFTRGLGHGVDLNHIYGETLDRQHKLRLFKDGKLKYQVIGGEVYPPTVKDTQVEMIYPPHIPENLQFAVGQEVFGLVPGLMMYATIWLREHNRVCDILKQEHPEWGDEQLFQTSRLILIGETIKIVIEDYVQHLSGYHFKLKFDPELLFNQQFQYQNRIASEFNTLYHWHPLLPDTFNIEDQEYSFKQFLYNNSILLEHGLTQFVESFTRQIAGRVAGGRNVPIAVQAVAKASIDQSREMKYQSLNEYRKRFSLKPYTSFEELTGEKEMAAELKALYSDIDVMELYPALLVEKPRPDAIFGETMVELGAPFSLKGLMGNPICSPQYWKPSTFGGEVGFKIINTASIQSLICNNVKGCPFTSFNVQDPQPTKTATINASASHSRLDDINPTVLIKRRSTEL
The experiment in a line: Inhibition of purified mouse COX-2 assessed as inhibition of PGE2/PGD2 formation preincubated at 10 uM for 3 mins before arachidonic acid substrate addition measured after 30 seconds by LC-MS-MS method. The procedure, abridged: (§1)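 Purified murine COX-2 (50 nM) preincubated 3 min with test agent at 10 µM in DMSO, alongside a solvent control. Then 2-AG or AA added at 5 µM, 37 °C, for 30 s. Read-out is percent inhibition of substrate oxygenation versus control. Mean ± SD, n = 6.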
The term inhibition denotes how much of the control response was suppressed. Take `O=C(O)Cc1ccccc1Nc1ccccc1F`: the inhibition is 0%. Turning to `Cc1cccc(F)c1Nc1ccccc1CC(=O)O`, the inhibition came to 0%.

As for `Cc1ccc(Nc2c(C)cccc2F)c(CC(=O)O)c1`, the inhibition turned out to be 0%. As to `Cc1ccc(Nc2c(F)cccc2F)c(CC(=O)O)c1`, the inhibition was determined as 0%. On the same count and under the same terms, the result for `Cc1ccc(Nc2c(Cl)cc(Cl)cc2Cl)c(CC(=O)O)c1` reads 32%; that for `Cc1ccc(Nc2c(Cl)cccc2Cl)c(CC(=O)O)c1`, 60%; that for `Cc1ccc(Nc2ccccc2Cl)c(CC(=O)O)c1`, 0%. On to `Cc1ccc(Nc2ccccc2F)c(CC(=O)O)c1`, for which the inhibition is 0%.

Take `Cc1ccc(Nc2ccccc2)c(CC(=O)O)c1`: the inhibition was 10%. As for `O=C(O)Cc1ccccc1Nc1c(Cl)cc(Br)cc1Cl`, the inhibition amounted to 55%.

A further test addresses T1, Prostaglandin G/H synthase 2 (Mus musculus). The experiment in a line: Inhibition of purified mouse COX-2 assessed as inhibition of PGE2-G/PGD2-G formation preincubated at 10 uM for 3 mins before 2-AG substrate addition measured after 30 seconds by LC-MS-MS method. In a few lines: as §1
Turning to `O=C(O)Cc1ccccc1Nc1ccccc1F`, the inhibition came out at 25%. Consider `Cc1cccc(F)c1Nc1ccccc1CC(=O)O`, for which the inhibition was determined as 15%. Regarding `Cc1ccc(Nc2c(C)cccc2F)c(CC(=O)O)c1`, the inhibition is 0%.

`Cc1ccc(Nc2ccccc2)c(CC(=O)O)c1`: the inhibition was found to be 0%.

Another test deals with T2, Prostaglandin G/H synthase 2 (Mus musculus, UniProt Q05769).
T2 sequence (Q05769 whole entry): T1 sequence (whole entry)
Put plainly: Inhibition of purified mouse COX-2 assessed as inhibition of PGE2/PGD2 formation preincubated for 3 mins before arachidonic acid substrate addition measured after 30 seconds by LC-MS-MS method.
For orientation: IC50 means the concentration that gives 50% inhibition. On to `Cc1ccc(Nc2c(Cl)cccc2Cl)c(CC(=O)O)c1`, for which the half-maximal inhibitory concentration (IC50) was determined as 200 nM. With `O=C(O)Cc1ccccc1Nc1c(Cl)cc(Br)cc1Cl`, the IC50 was 140 nM.

In the next test the target is T2, Prostaglandin G/H synthase 2. Put plainly: Inhibition of purified mouse COX-2 assessed as inhibition of PGE2-G/PGD2-G formation preincubated for 3 mins before 2-AG substrate addition measured after 30 seconds by LC-MS-MS method.
Take `O=C(O)Cc1ccccc1Nc1c(F)cccc1Cl`: the half-inhibitory concentration (IC50) amounted to 40 nM. The same measure, in the same setting: for `Cc1ccc(Nc2c(F)cccc2F)c(CC(=O)O)c1` the value was 1000 nM.

As for `Cc1ccc(Nc2c(Cl)cc(Cl)cc2Cl)c(CC(=O)O)c1`, the IC50 amounted to 70 nM. Same read-out and setting: the result for `Cc1ccc(Nc2c(Cl)cccc2Cl)c(CC(=O)O)c1` reads 30 nM. Take `Cc1ccc(Nc2ccccc2Cl)c(CC(=O)O)c1`: the IC50 was found to be 60 nM.

As to `O=C(O)Cc1ccccc1Nc1ccccc1Cl`, the IC50 is 3900 nM. Still for that read-out and setting: for `Cc1ccc(Nc2ccccc2F)c(CC(=O)O)c1` the value was 1800 nM; for `O=C(O)Cc1ccccc1Nc1c(F)cccc1F`, 1200 nM; for `O=C(O)Cc1ccccc1Nc1c(Cl)cc(Br)cc1Cl`, 60 nM.
